Experimental data pooled from the literature.
Compare with care: the assays were run in different laboratories.
KDM1A: Lysine-specific histone demethylase 1A (KDM1A, Homo sapiens, UniProt O60341)
ATAD2B: ATPase family AAA domain-containing protein 2B (ATAD2B, Homo sapiens, UniProt Q9ULI0)
PIK3C2B: Phosphatidylinositol 4-phosphate 3-kinase C2 domain-containing subunit beta (PIK3C2B, Homo sapiens, UniProt O00750)
BRD3 BD1: Bromodomain-containing protein 3, BD1 (BRD3, Homo sapiens, UniProt Q15059)
PDE5A: cGMP-specific 3',5'-cyclic phosphodiesterase (PDE5A, Homo sapiens, UniProt O76074)

| SMILES | target | read-out | action | technique | concentration | measurement | result |
| --- | --- | --- | --- | --- | --- | --- | --- |
| CC(=O)N[C@H](C(=O)N[C@H](C(=O)N[C@@H](Cc1ccccc1)C(=O)N[C@H](C(=O)N[C@@H](CO)C(=O)N[C@@H](Cc1c[nH]c2ccccc12)C(=O)N[C@@H](CCC(=O)O)C(=O)N[C@@H](CCC(=O)O)C(=O)N[C@@H](Cc1ccc(O)cc1)C(=O)N[C@@H](CC(C)C)C(=O)N[C@@H](CC(=O)O)C(=O)N[C@@H](Cc1c[nH]c2ccccc12)C(=O)N[C@H](C(N)=O)C(C)C)[C@@H](C)O)C(C)C)[C@@H](C)O | Proprotein convertase subtilisin/kexin type 9 (PCSK9, Homo sapiens, UniProt Q8NBP7) | binding |  | SPR |  | kon | 260000 M⁻¹ s⁻¹ |
| CN1CCN(C(=O)[C@H](CCCN[C@@H]2C[C@H]2c2ccc(F)cc2)NC(=O)c2ccc(-n3ccnn3)cc2)CC1 | KDM1A | enzyme activity | inhibitor |  |  | kinact | 0.018 s⁻¹ |
| Cc1cc2c(cc1N1C(=O)c3cccc4c(Cl)ccc(c34)C1=O)n(C)c(=O)n2C | Bromodomain-containing protein 3, BD2 (BRD3, Homo sapiens, UniProt Q15059) | thermal stability |  | DSF | 10 µM | ΔTm | 0.1 °C |
| NS(=O)(=O)c1ccc(Nc2nc(-c3ccc(F)cc3)c3ccccc3n2)cc1 | ATAD2B | binding |  | competition with immobilised ligand | 1 µM | remaining binding | 76% |
| COc1cc(Cl)c(C(=O)N[C@@H](CN[C@H]2CC[C@@H](N)CC2)Cc2ccc(C#N)cc2)cc1-c1ccc(CN[C@H](C)c2ccc(C)cc2)o1 | Testis-specific serine/threonine-protein kinase 4 (TSSK4, Homo sapiens, UniProt Q6SA08) | enzyme activity | inhibitor |  | 1 µM | remaining activity | 98% |
| Nc1ncnc2occ(-c3ccc(NC(=O)Nc4cc(C(F)(F)F)ccc4F)cc3)c12 | PIK3C2B | enzyme activity | inhibitor |  | 20 µM | remaining activity | 99% |
| O=C(O)c1ccc(CN2CCC(CN[C@@H]3C[C@H]3c3ccccc3)CC2)cc1 | KDM1A | enzyme activity | inhibitor |  |  | kinact | 0.013 s⁻¹ |
| Oc1ccc(-c2nc(-c3ccncc3)c(-c3ccc(F)cc3)[nH]2)cc1 | BRD3 BD1 | thermal stability |  | DSF | 10 µM | ΔTm | 0.72 °C |
| CC(C)(C)N1C(=O)[C@H]2Cc3c([nH]c4ccccc34)[C@H](c3cccnc3)N2C1=O | PDE5A | enzyme activity | inhibitor | FP | 50 µM | inhibition | 89% |
| Cc1cnc(Nc2ccc(OCCN3CCCC3)cc2)nc1Nc1cccc(S(=O)(=O)NC(C)(C)C)c1 | ATAD2B | thermal stability |  | DSF | 10 µM | ΔTm | -0.06 °C |
| Cc1ccc(C(=O)Nc2ccc(CN3CCN(C)CC3)c(C(F)(F)F)c2)cc1C#Cc1cnc2cccnn12 | PIK3C2B | enzyme activity | inhibitor |  | 23.5 nM | remaining activity | 90% |
| COc1ccc([C@H]2c3[nH]c4ccccc4c3C[C@@H]3C(=O)N(C(C)(C)C)C(=O)N23)cc1OC | PDE5A | enzyme activity | inhibitor | FP | 50 µM | inhibition | 52% |
| C[S+]([O-])c1ccc(-c2nc(-c3ccncc3)c(-c3ccc(F)cc3)[nH]2)cc1 (stereo not shown) | BRD3 BD1 | thermal stability |  | DSF | 10 µM | ΔTm | 1.43 °C |
